Tested on: HEK-293T
Experiment: Multiplex assay against HEK293T
Format: toxicity, cell-based
Settings: human
Procedure, shortened: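 Tubulin, mitochondrial-mass and membrane-permeability phenotypes are per cents of healthy-nucleus cells. Cells were gated by CellPathfinder machine learning into Hoechst high-intensity objects or normal cells, normal cells into healthy, pyknosed or fragmented nuclei, and pyknosed cells into mitotic or apoptotic. Before that, live cells stained at seeding with Hoechst33342, BioTracker Green Microtubule Cytoskeleton Dye, MitoTracker Red and Annexin V Alexa Fluor 680 were imaged on a CQ1 microscope at 37°C and 5% CO2 after compound addition.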

[1] = 12 h, 1 µM, compound concentration 1 uM, replicate 1
[2] = 12 h, 1 µM, compound concentration 1 uM, replicate 2
[3] = 12 h, 10 µM, compound concentration 10 uM, replicate 1
[4] = 12 h, 10 µM, compound concentration 10 uM, replicate 2
[5] = 24 h, 1 µM, compound concentration 1 uM, replicate 1
[6] = 24 h, 1 µM, compound concentration 1 uM, replicate 2
[7] = 24 h, 10 µM, compound concentration 10 uM, replicate 1
[8] = 24 h, 10 µM, compound concentration 10 uM, replicate 2
[9] = 48 h, 1 µM, compound concentration 1 uM, replicate 1
[10] = 48 h, 1 µM, compound concentration 1 uM, replicate 2
[11] = 48 h, 10 µM, compound concentration 10 uM, replicate 1
[12] = 48 h, 10 µM, compound concentration 10 uM, replicate 2

**Q.** Which “Population Apoptotic (%)” value [1] does the source give for `COc1cc(C(=O)N2CC[C@@H](O)[C@@H](N)C2)cc2nc(-c3cc4ccccc4n3CC3CC3)n(C)c12.Cl` here?
**A.** 48%

**Q.** What about the “Population Fragmented Nuclei (%)” value [1] of the same compound?
**A.** 6%

**Q.** What about the “Population Healthy Nuclei (%)” value [1] of the same compound?
**A.** 79%

**Q.** And the “Population Hoechst High Intensity Objects (%)” value [1]?
**A.** 10%

**Q.** And the “Population Membrane Permeable-Phenotype (%)” value [1]?
**A.** 0%

**Q.** What about the “Population Mitochondria Different-Phenotype (%)” value [1] of the same compound?
**A.** 56%

**Q.** What about the “Population Mitotic Cells (%)” value [1] of the same compound?
**A.** 51%

**Q.** What about the “Population Normal (%)” value [1] of the same compound?
**A.** 89%

**Q.** And the “Population Pyknosed Nuclei (%)” value [1]?
**A.** 13%

**Q.** And the “Population Tubulin-Different-Phenotype (%)” value [1]?
**A.** 52%

**Q.** And the “Total Cell Count” value [1]?
**A.** 398

**Q.** What about the “Population Apoptotic (%)” value [2] of the same compound?
**A.** 70%

**Q.** What about the “Population Fragmented Nuclei (%)” value [2] of the same compound?
**A.** 2%

**Q.** And the “Population Healthy Nuclei (%)” value [2]?
**A.** 77%

**Q.** What about the “Population Hoechst High Intensity Objects (%)” value [2] of the same compound?
**A.** 15%

**Q.** And the “Population Mitochondria Different-Phenotype (%)” value [2]?
**A.** 71%

**Q.** And the “Population Mitotic Cells (%)” value [2]?
**A.** 29%

**Q.** And the “Population Normal (%)” value [2]?
**A.** 84%

**Q.** And the “Population Pyknosed Nuclei (%)” value [2]?
**A.** 20%

**Q.** And the “Population Tubulin-Different-Phenotype (%)” value [2]?
**A.** 37%

**Q.** And the “Total Cell Count” value [2]?
**A.** 281

**Q.** And the “Population Apoptotic (%)” value [3]?
**A.** 71%

**Q.** And the “Population Fragmented Nuclei (%)” value [3]?
**A.** 5%

**Q.** What about the “Population Healthy Nuclei (%)” value [3] of the same compound?
**A.** 66%

**Q.** What about the “Population Hoechst High Intensity Objects (%)” value [3] of the same compound?
**A.** 21%

**Q.** What about the “Population Membrane Permeable-Phenotype (%)” value [3] of the same compound?
**A.** 0%

**Q.** And the “Population Mitochondria Different-Phenotype (%)” value [3]?
**A.** 90%

**Q.** And the “Population Mitotic Cells (%)” value [3]?
**A.** 28%

**Q.** What about the “Population Normal (%)” value [3] of the same compound?
**A.** 78%

**Q.** What about the “Population Pyknosed Nuclei (%)” value [3] of the same compound?
**A.** 28%

**Q.** And the “Population Tubulin-Different-Phenotype (%)” value [3]?
**A.** 79%

**Q.** What about the “Total Cell Count” value [3] of the same compound?
**A.** 260

**Q.** What about the “Population Fragmented Nuclei (%)” value [4] of the same compound?
**A.** 4%

**Q.** And the “Population Healthy Nuclei (%)” value [4]?
**A.** 80%

**Q.** What about the “Population Hoechst High Intensity Objects (%)” value [4] of the same compound?
**A.** 18%

**Q.** And the “Population Membrane Permeable-Phenotype (%)” value [4]?
**A.** 2%

**Q.** And the “Population Mitochondria Different-Phenotype (%)” value [4]?
**A.** 88%

**Q.** What about the “Population Normal (%)” value [4] of the same compound?
**A.** 81%

**Q.** What about the “Population Pyknosed Nuclei (%)” value [4] of the same compound?
**A.** 15%

**Q.** And the “Population Tubulin-Different-Phenotype (%)” value [4]?
**A.** 72%

**Q.** What about the “Total Cell Count” value [4] of the same compound?
**A.** 350

**Q.** And the “Population Apoptotic (%)” value [5]?
**A.** 42%

**Q.** What about the “Population Fragmented Nuclei (%)” value [5] of the same compound?
**A.** 9%

**Q.** And the “Population Healthy Nuclei (%)” value [5]?
**A.** 77%

**Q.** And the “Population Hoechst High Intensity Objects (%)” value [5]?
**A.** 6%

**Q.** What about the “Population Membrane Permeable-Phenotype (%)” value [5] of the same compound?
**A.** 0%

**Q.** And the “Population Mitochondria Different-Phenotype (%)” value [5]?
**A.** 42%

**Q.** What about the “Population Mitotic Cells (%)” value [5] of the same compound?
**A.** 57%

**Q.** What about the “Population Normal (%)” value [5] of the same compound?
**A.** 93%

**Q.** And the “Population Pyknosed Nuclei (%)” value [5]?
**A.** 13%

**Q.** And the “Population Tubulin-Different-Phenotype (%)” value [5]?
**A.** 33%

**Q.** What about the “Total Cell Count” value [5] of the same compound?
**A.** 527

**Q.** What about the “Population Apoptotic (%)” value [6] of the same compound?
**A.** 60%

**Q.** What about the “Population Fragmented Nuclei (%)” value [6] of the same compound?
**A.** 7%

**Q.** And the “Population Healthy Nuclei (%)” value [6]?
**A.** 79%

**Q.** And the “Population Hoechst High Intensity Objects (%)” value [6]?
**A.** 12%

**Q.** What about the “Population Mitochondria Different-Phenotype (%)” value [6] of the same compound?
**A.** 64%

**Q.** And the “Population Mitotic Cells (%)” value [6]?
**A.** 39%

**Q.** What about the “Population Normal (%)” value [6] of the same compound?
**A.** 87%

**Q.** What about the “Population Pyknosed Nuclei (%)” value [6] of the same compound?
**A.** 12%

**Q.** And the “Population Tubulin-Different-Phenotype (%)” value [6]?
**A.** 30%

**Q.** And the “Total Cell Count” value [6]?
**A.** 363

**Q.** What about the “Population Apoptotic (%)” value [7] of the same compound?
**A.** 58%

**Q.** And the “Population Fragmented Nuclei (%)” value [7]?
**A.** 8%

**Q.** And the “Population Healthy Nuclei (%)” value [7]?
**A.** 70%

**Q.** What about the “Population Hoechst High Intensity Objects (%)” value [7] of the same compound?
**A.** 18%

**Q.** What about the “Population Membrane Permeable-Phenotype (%)” value [7] of the same compound?
**A.** 0%

**Q.** And the “Population Mitochondria Different-Phenotype (%)” value [7]?
**A.** 94%

**Q.** What about the “Population Mitotic Cells (%)” value [7] of the same compound?
**A.** 41%

**Q.** What about the “Population Normal (%)” value [7] of the same compound?
**A.** 81%

**Q.** And the “Population Pyknosed Nuclei (%)” value [7]?
**A.** 20%

**Q.** And the “Population Tubulin-Different-Phenotype (%)” value [7]?
**A.** 78%

**Q.** And the “Total Cell Count” value [7]?
**A.** 312

**Q.** What about the “Population Apoptotic (%)” value [8] of the same compound?
**A.** 65%

**Q.** What about the “Population Fragmented Nuclei (%)” value [8] of the same compound?
**A.** 6%

**Q.** And the “Population Healthy Nuclei (%)” value [8]?
**A.** 78%

**Q.** And the “Population Hoechst High Intensity Objects (%)” value [8]?
**A.** 21%

**Q.** What about the “Population Mitochondria Different-Phenotype (%)” value [8] of the same compound?
**A.** 92%

**Q.** And the “Population Mitotic Cells (%)” value [8]?
**A.** 34%

**Q.** And the “Population Normal (%)” value [8]?
**A.** 78%

**Q.** And the “Population Pyknosed Nuclei (%)” value [8]?
**A.** 15%

**Q.** What about the “Population Tubulin-Different-Phenotype (%)” value [8] of the same compound?
**A.** 74%

**Q.** What about the “Total Cell Count” value [8] of the same compound?
**A.** 411

**Q.** What about the “Population Apoptotic (%)” value [9] of the same compound?
**A.** 24%

**Q.** What about the “Population Fragmented Nuclei (%)” value [9] of the same compound?
**A.** 9%

**Q.** And the “Population Healthy Nuclei (%)” value [9]?
**A.** 79%

**Q.** And the “Population Hoechst High Intensity Objects (%)” value [9]?
**A.** 5%

**Q.** And the “Population Membrane Permeable-Phenotype (%)” value [9]?
**A.** 0%

**Q.** What about the “Population Mitochondria Different-Phenotype (%)” value [9] of the same compound?
**A.** 37%

**Q.** What about the “Population Mitotic Cells (%)” value [9] of the same compound?
**A.** 75%

**Q.** And the “Population Normal (%)” value [9]?
**A.** 94%

**Q.** What about the “Population Pyknosed Nuclei (%)” value [9] of the same compound?
**A.** 10%

**Q.** And the “Population Tubulin-Different-Phenotype (%)” value [9]?
**A.** 28%

**Q.** And the “Total Cell Count” value [9]?
**A.** 816

**Q.** And the “Population Apoptotic (%)” value [10]?
**A.** 64%

**Q.** What about the “Population Healthy Nuclei (%)” value [10] of the same compound?
**A.** 80%

**Q.** And the “Population Hoechst High Intensity Objects (%)” value [10]?
**A.** 7%

**Q.** What about the “Population Mitochondria Different-Phenotype (%)” value [10] of the same compound?
**A.** 48%

**Q.** And the “Population Mitotic Cells (%)” value [10]?
**A.** 36%

**Q.** And the “Population Normal (%)” value [10]?
**A.** 92%

**Q.** What about the “Population Tubulin-Different-Phenotype (%)” value [10] of the same compound?
**A.** 22%

**Q.** And the “Total Cell Count” value [10]?
**A.** 520

**Q.** And the “Population Apoptotic (%)” value [11]?
**A.** 76%

**Q.** And the “Population Fragmented Nuclei (%)” value [11]?
**A.** 13%

**Q.** What about the “Population Healthy Nuclei (%)” value [11] of the same compound?
**A.** 68%

**Q.** And the “Population Hoechst High Intensity Objects (%)” value [11]?
**A.** 18%

**Q.** What about the “Population Membrane Permeable-Phenotype (%)” value [11] of the same compound?
**A.** 0%

**Q.** And the “Population Mitochondria Different-Phenotype (%)” value [11]?
**A.** 89%

**Q.** What about the “Population Mitotic Cells (%)” value [11] of the same compound?
**A.** 23%

**Q.** And the “Population Normal (%)” value [11]?
**A.** 81%

**Q.** And the “Population Pyknosed Nuclei (%)” value [11]?
**A.** 17%

**Q.** And the “Population Tubulin-Different-Phenotype (%)” value [11]?
**A.** 81%

**Q.** What about the “Total Cell Count” value [11] of the same compound?
**A.** 386

**Q.** And the “Population Healthy Nuclei (%)” value [12]?
**A.** 75%

**Q.** And the “Population Hoechst High Intensity Objects (%)” value [12]?
**A.** 23%

**Q.** What about the “Population Mitochondria Different-Phenotype (%)” value [12] of the same compound?
**A.** 87%

**Q.** What about the “Population Normal (%)” value [12] of the same compound?
**A.** 76%

**Q.** And the “Population Pyknosed Nuclei (%)” value [12]?
**A.** 10%

**Q.** What about the “Population Tubulin-Different-Phenotype (%)” value [12] of the same compound?
**A.** 74%

**Q.** And the “Total Cell Count” value [12]?
**A.** 467

— ChEMBL document CHEMBL5058577, “EUbOPEN Chemogenomics Library 2 (Multiplex)” (2022)
